We go through one molecule from ChEMBL document CHEMBL2062496, “Identification of a sirtuin 3 inhibitor that displays selectivity over sirtuin 1 and 2” (Eur J Med Chem, 2012).

The nature of assay [1]: Growth inhibition of human Hs 578T cells assessed as cell growth at 10 uM after 48 hrs by MTT assay; values are per cent of control. (In general: Tetrazolium dyes change colour on reduction, which living cells bring about.)
For another assay, the system named is SF-295. In words: Growth inhibition of human SF295 cells assessed as cell growth at 10 uM after 48 hrs by MTT assay; values are per cent of control. The settings on record: SF-295, 48 h.
The test system of a further assay is MCF7. In words: Growth inhibition of human MCF7 cells assessed as cell growth at 10 uM after 48 hrs by MTT assay; values are per cent of control. The settings on record: MCF7, 48 h.
The next assay has as its system SW-620. In words: Growth inhibition of human SW620 cells assessed as cell growth at 10 uM after 48 hrs by MTT assay; values are per cent of control. The settings on record: SW-620, 48 h.
The test system of another assay is PC-3. Kind of assay: Growth inhibition of human PC3 cells assessed as cell growth at 10 uM after 48 hrs by MTT assay; values are per cent of control. The conditions noted are these: PC-3, 48 h.
For another assay, the system named is SK-MEL-2. Kind of assay: Growth inhibition of human SK-MEL-2 cells assessed as cell growth at 10 uM after 48 hrs by MTT assay; values are per cent of control. The conditions noted are these: SK-MEL-2, 48 h.
The test system of another assay is OVCAR-3. Kind of assay: Growth inhibition of human OVCAR3 cells assessed as cell growth at 10 uM after 48 hrs by MTT assay; values are per cent of control. The conditions noted are these: OVCAR-3, 48 h.
In a further assay the test system is RXF 393. In words: Growth inhibition of human RXF393 cells assessed as cell growth at 10 uM after 48 hrs by MTT assay; values are per cent of control. The settings on record: RXF 393, 48 h.
For assay [2], the system named is SK-MEL-28. In words: Growth inhibition of human SK-MEL-28 cells assessed as cell growth at 10 uM after 48 hrs by MTT assay; values are per cent of control. The settings on record: SK-MEL-28, 48 h.
For the next assay, the system named is MDA-MB-468. In words: Growth of human MDA-MB-468 cells assessed as cell growth at 10 uM after 48 hrs by MTT assay. The conditions noted are these: MDA-MB-468, 48 h.
The test system of a further assay is HL-60(TB). In words: Growth inhibition of human HL-60(TB) cells assessed as cell growth at 10 uM after 48 hrs by MTT assay. It counts as functional. The settings on record: HL-60, 48 h, read-out: GI.
The target of assay [3] is T1, NAD-dependent protein deacetylase sirtuin-2 (Homo sapiens) (UniProt Q8IXJ6).
T1 sequence (whole entry): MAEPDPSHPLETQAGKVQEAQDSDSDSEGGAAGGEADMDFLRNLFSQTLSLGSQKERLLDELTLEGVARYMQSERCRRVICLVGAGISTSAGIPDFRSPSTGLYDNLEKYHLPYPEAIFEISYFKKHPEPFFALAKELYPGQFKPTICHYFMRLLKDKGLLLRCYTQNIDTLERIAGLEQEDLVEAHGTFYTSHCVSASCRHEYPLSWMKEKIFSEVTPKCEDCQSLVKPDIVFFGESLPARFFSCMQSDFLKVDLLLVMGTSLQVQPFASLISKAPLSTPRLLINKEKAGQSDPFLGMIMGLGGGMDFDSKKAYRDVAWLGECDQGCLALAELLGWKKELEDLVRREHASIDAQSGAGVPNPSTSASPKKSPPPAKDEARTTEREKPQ
Kind of assay: Inhibition of human SIRT2 assessed as enzyme activity using Fluor-de-Lys as substrate at 1 mM by fluorometry. Also noted: scale not given: the % may be the effect or the level left. In outline:
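Commercial Fluor-de-Lys kit, substrate human p53 379–382 peptide (Arg-His-Lys-Lys(Ac)). Human Sirt1 or Sirt2 was incubated with substrate, NAD+ and compound at 1 mM, also tested at 100 µM. Fluorescence scales with Lys382 deacetylation. Activity is expressed relative to control, mean ± S.E.M. of 3–4 replicates.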

The test system of another assay is U-251. Kind of assay: Growth inhibition of human U251 cells assessed as cell growth at 10 uM after 48 hrs by MTT assay; values are per cent of control. The settings on record: U-251, 48 h.
A further assay deals with UACC-257. Kind of assay: Growth inhibition of human UACC257 cells assessed as cell growth at 10 uM after 48 hrs by MTT assay; values are per cent of control. The settings on record: UACC-257, 48 h.
For the next assay, the system named is MDA-MB-435. In words: Growth inhibition of human MDA-MB-435 cells assessed as cell growth at 10 uM after 48 hrs by MTT assay; values are per cent of control. The settings on record: MDA-MB-435, 48 h.
Another assay has as its system SN12C. In words: Growth inhibition of human SN12C cells assessed as cell growth at 10 uM after 48 hrs by MTT assay; values are per cent of control.
Assay [4] deals with SK-MEL-28. Kind of assay: Effect on ATP level in human SK-MEL-28 cells maintained in medium containing GF and glucose at 100 uM after 24 hrs by luciferase-based assay. It counts as functional, cell-based. In outline:
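SK-MEL-28 cells in DMEM with 10% FBS, grown 24 h in 96-well plates in regular medium (growth factors, glucose), with or without compound at 100 µM. Antimycin served as positive control. Cellular ATP was released with a somatic cell releasing reagent and read by luciferase/luciferin bioluminescence. Mean ± S.E.M. of 10–14 replicates from 3 separate experiments.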

A further assay concerns ACHN. Kind of assay: Growth inhibition of human ACHN cells assessed as cell growth at 10 uM after 48 hrs by MTT assay; values are per cent of control.
A further assay concerns SNB-19. Kind of assay: Growth inhibition of human SNB19 cells assessed as cell growth at 10 uM after 48 hrs by MTT assay; values are per cent of control. The conditions noted are these: SNB-19, 48 h.
A further assay deals with Malme-3M. In words: Growth inhibition of human MALME-3M cells assessed as cell growth at 10 uM after 48 hrs by MTT assay; values are per cent of control.
Another assay relates to HOP-92. Kind of assay: Growth of human HOP92 cells assessed as cell growth at 10 uM after 48 hrs by MTT assay. The settings on record: HOP-92, 48 h.
The subject of another assay is COLO 205. Kind of assay: Growth inhibition of human COLO205 cells assessed as cell growth at 10 uM after 48 hrs by MTT assay; values are per cent of control. The conditions noted are these: COLO 205, 48 h.
In a further assay the test system is 786-0. Kind of assay: Growth inhibition of human 786-0 cells assessed as cell growth at 10 uM after 48 hrs by MTT assay; values are per cent of control. The settings on record: 786-0, 48 h.
A further assay has as its system A549. Kind of assay: Growth of human A549/ATCC cells assessed as cell growth at 10 uM after 48 hrs by MTT assay. The settings on record: A549, 48 h.

The source made the active and inactive calls. The rule behind the calls is not given here.

Consider `c1cncc(-c2cnn[nH]2)c1`, for which the growth, % of control at 10 µM came to 118% in assay [1]; 107% in the assay with SF-295; 117% with MCF7; 106% with SW-620; 88.5% in the assay on PC-3; 109% with SK-MEL-2. Also, the growth, % of control at 10 µM in the assay with OVCAR-3 came out at 89.5%; with RXF 393, 98.6%; with SK-MEL-28 [2] it was 106%; in the assay with MDA-MB-468, 104%; in the assay with U-251, 111%; in the assay on UACC-257 it was 90.3%. In addition, the growth, % of control at 10 µM turned out to be 56% with MDA-MB-435; 102% with SN12C; 111% in the assay on ACHN; 102% with SNB-19; 99% with Malme-3M; 80.8% in the assay on HOP-92. For the same molecule, the growth, % of control at 10 µM with COLO 205 amounted to 23.8%; with 786-0, 104%; in the assay with A549, 101%. Moreover, the inhibition of growth at 10 µM with HL-60(TB) is 92.9%. For the same molecule, the Activity in [3] was found to be 92%. For the same molecule, the outcome with SK-MEL-28 [4] was inactive.
